Screening data from PubChem BioAssay.
An excerpt weighted towards active compounds, which were near 2.2% of everything screened.
BaF3 tox: counter-screen for JAK2V617F inhibitors: parental Ba/F3 viability inhibitors | CellTiter-Glo ATP luminescence | inhibition, % at 5.6 µM | hit rate 1.1% among 220,000 | AID 1486;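 active = inhibition above a per-campaign cutoff, the mean inhibition of all tested compounds plus 3 SD, cut at about 27% in these data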;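 note: 0% = DMSO wells and 100% = JAK Inhibitor I control wells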
MT stabilize HCS: microtubule stabilizers in HeLa cells | HeLa tubulin immunostaining HCS, 24 h; share of cells brighter than vehicle mean+2SD | % tubulin-high responders, % at 10 µM | hit rate 0.83% among 200,000 | AID 2205;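 active = plate Z-score above 3 for both tubulin-high and condensed-nucleus cell shares, with cell loss under 80%, at 10 µM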;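 note: anti alpha tubulin signal scored within the nucleus-defined area of each cell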
IEC-6 cytotox: IEC-6 cytotoxicity, counter-screen for KLF5 inhibitors; luminescence viability; inhibition, % at 5 µM; hit rate 0.78% among 290,000; AID 1825; in the data active = inhibition above about 22%;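 note: 0% = plate median of test compound wells and 100% = cytotoxic reference compound wells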
Ba/F3 V617F tox: loss of viability in JAK2V617F-driven Ba/F3 cells; Ba/F3 EpoR-JAK2V617F viability, ATP luminescence; inhibition, % at 5.6 µM; hit rate 1.1% among 220,000;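 active = inhibition above the campaign mean plus 3 SD over all tested compounds, cut at about 24% in these data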;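 note: cytokine-independent growth of Ba/F3 cells driven by EpoR plus mutant JAK2; 0% = DMSO-treated cells and 100% = JAK inhibitor I control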
APP 5UTR inh: APP translation inhibition; SH-SY5Y APP 5'UTR-luciferase reporter, luminescence; inhibition, % at 2 µM; hit rate 0.82% among 190,000;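 active = inhibition above a set limit, derived from the sample mean plus 3 SD, cut at about 45% in these data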
b-catenin transl: alters nuclear translocation of beta-catenin in HeLa cells | immunofluorescence imaging | nuclear translocation activity, % at 5 µM | hit rate 0.3% among 190,000 | AID 1665;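 active = nuclear translocation activity above 50% at 5 µM, with a well cell count of 50 or more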;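 note: per-cell ratio of nuclear to cytoplasmic median beta-catenin stain intensity; plate controls were DMSO negative control for no effect and GSK-3 inhibitor IX positive control for full effect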
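Test system: HeLa cells, endogenous beta-catenin; Compound: single 5 µM dose plus 0.02–20 µM confirmation series; Times: compound exposure 24 h at 37°C; Signal: fluorescence imaging of beta-catenin antibody stain plus DAPI; Read-out: % activation, nuclear-to-cytoplasmic median beta-catenin signal ratio per cell.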
Numbers without * were called inactive; . = no result shown.

SMILES	BaF3 tox	MT stabilize HCS	IEC-6 cytotox	Ba/F3 V617F tox	APP 5UTR inh	b-catenin transl
CN(C)c1ccc(/C=C/c2cc[n+]([O-])cc2)cc1	-1	6	0	0	-49	-6
CCC(=O)OCCNc1cc(SCCC(=O)OC)c2nonc2c1[N+](=O)[O-]	4	4	-5	1	-10	-4
CN(C)c1ccc(/C=C/c2cc[n+](C)cc2)cc1	71*	3	6	94*	-18	.
CC(C)(C)OC(=O)N[C@@H](Cc1ccccc1)c1nnc(S(=O)(=O)Cc2ccccc2)o1	8	1	5	58*	64*	2
Cc1nn(C(C)C(=O)NCCN2CCCC2)c(=O)c2c1sc1ccccc12 (stereo not given)	.	.	0	.	.	.
O=C(Nc1ccc(Cn2ccnc2)cc1)c1cccc(C(F)(F)F)c1	.	.	5	.	.	.
COc1cccc(-c2csc(N3CCN(C(=S)Nc4ccc(Cl)cc4)CC3)n2)c1	38*	3	6	38*	2	1
CCC(C(=O)c1ccccc1)N(C(=O)c1ccccc1Cl)N1C(=O)C2C3C=CC(C3)C2C1=O (stereo not given)	95*	3	0	-4	-15	.
N#Cc1c(Cl)nsc1NC(=O)c1ccccc1	40*	3	13	29*	2	9
O=[N+]([O-])c1cccc(-c2c[n+]3c(n2-c2ccccc2)SCC3)c1	65*	2	0	35*	13	-4
CN(Cc1ccccc1)C(=O)COC(=O)c1cncc(Br)c1	12	1	-4	-2	10	5
CCOC(=O)C1CCN(S(=O)(=O)c2cccc3nonc23)CC1	5	3	-2	1	-7	-2
COc1ccc(-c2c[n+](CC(=O)OC3CC(C)CCC3C(C)C)c3n2CCC3)cc1 (stereo not given)	82*	4	13	99*	2	-3
CC(=O)Oc1ccc2nc(-c3ccc(Br)o3)oc(=O)c2c1	.	.	0	.	.	.
COc1ccc(N2CCN(c3oc(COc4ccccc4)nc3C#N)CC2)cc1	4	2	-1	3	3	-5
COc1cccc2sc(Nc3nnc(-c4ccc(F)cc4)o3)nc12	3	9	-2	-1	-10	0
CCCCOc1ccc(Br)cc1CSC(=N)N	34*	16	3	30*	52*	9
COc1ccc2ccccc2c1CNC(C)CCc1ccccc1 (stereo not given)	.	.	2	.	.	.
O=C(c1cc(-c2cccs2)nc2ccccc12)N1CCN(S(=O)(=O)c2ccccc2)CC1	4	3	-1	-1	-10	-7
COc1cccc(C(=O)Oc2ccc(/C=N/Nc3ccc(C(=O)O)cc3)cc2OC)c1	.	.	2	.	.	.
CCN1CCN(C(=O)c2cc(COc3ccc(F)cc3F)on2)[C@@H](C)C1=O	.	.	4	.	.	.
COc1ccc(F)cc1CSc1nnnn1-c1ccc(O)cc1	.	.	-1	.	.	.
O=C(NCc1ccc(F)cc1)C(c1cccnc1)N(C(=O)c1csnn1)c1ccccc1 (stereo not given)	.	.	1	.	.	.
Cc1ccc(S(=O)(=O)N2CCN(C(=O)CSC3CCCC3)CC2)c(C)c1	94*	4	4	5	0	.
N=c1c2c(-c3ccccc3)c(-c3ccccc3)n(Cc3ccccc3)c2ncn1CCCn1ccnc1	4	35	8	2	83*	2
SMILES	BaF3 tox	MT stabilize HCS	IEC-6 cytotox	Ba/F3 V617F tox	APP 5UTR inh	b-catenin transl
N#Cc1cc(Sc2ccccn2)c(Sc2ccccn2)cc1C#N	0	5	2	-2	5	0
Cn1nc(-c2ccccn2)nc2c(=O)n(C)c(=O)nc1-2	105*	.	99*	99*	59*	.
CCN(CC)CCn1cnc2c([nH]c3cccc(OC)c32)c1=O	69*	6	10	6	7	-3
CCOc1ccc(C(=O)c2ccncc2)cc1	1	4	1	-4	-9	-2
COc1ccc(/C=N/NC(=O)c2ccn[nH]2)cc1COc1ccc([N+](=O)[O-])c(C)c1	2	.	6	-3	.	1
COc1ccc(C#Cc2ccc3c(=O)c4ccccc4n(C)c3c2)cc1	.	.	0	.	.	.
Cc1nn2c(=O)cc(COC(=O)c3ccc(S(=O)(=O)N4CCCCC4)cc3)nc2s1	4	15*	-1	-2	7	.
CC(=NCCc1c(C)[nH]c2ccc(OC(F)(F)F)cc12)C1=C(O)CC(c2ccccc2)CC1=O (stereo not given)	2	13*	-5	-5	23	2
CC1CCCCC1NC(=O)c1cccc(N2C(=O)C3C4C=CC(C4)C3C2=O)c1 (stereo not given)	.	.	-3	.	.	.
O=S(=O)(c1ccc(Cl)cc1)c1snnc1-c1ccccc1	33*	17*	-3	44*	96*	.
O=C(Nc1ccc(O)cc1)c1cccc(Oc2ccc([N+](=O)[O-])cc2)c1	5	37*	-2	-1	23	6
COc1ccccc1NC(=O)NC1(C)CCS(=O)(=O)C1 (stereo not given)	.	.	2	.	.	.
O=C(/C=C/c1ccccc1)Nc1nc(-c2ccncc2)cs1	43*	6	6	39*	-2	-1
CC1(C)CC(=O)C(C(=S)Nc2ccccc2)=C(NCCN2CCOCC2)C1	35*	2	-6	0	-6	-1
COc1ccc2nc(C)cc(SCC(=O)NNC(=O)COc3ccccc3)c2c1	1	2	0	-4	0	.
Cc1ccc(Cn2c(O)c(N=NC(=S)Nc3ccccc3F)c3cc(S(=O)(=O)N4CCOCC4)ccc32)cc1	5	4	8	2	50*	1
CCCCCNc1nc2sc3c(c2c(=O)n1-c1cccc(Cl)c1)CCN(C)C3	68*	.	5	76*	.	0
Cn1c(SC2=CS(=O)(=O)c3ccccc32)nc2ccccc21	65*	2	21	89*	72*	2
CCOC(=O)C1(Cc2ccccc2C(F)(F)F)CCN(CC(O)CO)CC1 (stereo not given)	7	2	-6	0	-7	4
CC(C)N(CCCNC(=O)Cn1c(=O)c2cccn2c2ccc(F)cc21)Cc1ccccc1	.	.	0	.	.	.
COc1ccc(NC(=O)c2ccc(F)cc2)cc1S(=O)(=O)Nc1cc(C)ccc1Br	7	16*	2	2	0	1
CCCOc1nc2ccccc2cc1/C=C/C(=O)O	2	6	-1	3	-7	-1
COc1ccc(Cl)cc1S(=O)(=O)N1CCN=C1Cc1ccccc1	.	.	-4	.	.	.
CC1CCCN(c2ccc([N+](=O)[O-])cc2C(=O)c2ccccc2)C1 (stereo not given)	79*	6	45*	77*	94*	60*
Cc1ccc(-c2cnn(-c3ccccc3)c2N)cc1	.	.	10	.	.	.
CN(Cc1ccccc1)S(=O)(=O)c1ccc(NC(=S)NC(=O)C2CCCC2)cc1	11	28*	8	15	44	1
Cc1ccccc1Cn1nnc(C(=O)Nc2cccc(C)c2C)c1N	32*	5	7	26*	13	2
CC(C)(C)c1cc(C(=O)N/N=C/c2ccccc2O)n(-c2ccccc2)n1	0	2	0	-5	66*	-1
O=C(CCC(=O)N1CCOc2ccccc21)Nc1ccccc1Cl	.	.	2	.	.	.
